Reference: ChEMBL document CHEMBL3046392, “Antifungal activities of N-arylbenzenesulfonamides against phytopathogens and control efficacy on wheat leaf rust and cabbage club root diseases” (Biosci Biotechnol Biochem, 2002)
≈ marks a conversion by molar mass, not a printed value.

How the values were obtained:
Assay type in all cases: functional
[1] = system: Plasmodiophora brassicae; assay: Antifungal activity against Plasmodiophora brassicae in cabbage seedlings transplanted after soil infestation with fungus followed by compound application to soil assessed as cabbage club root disease control efficacy at 500 ug/ml measured after 35 days post fungal inoculation
Outline: (§1)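 Soil was inoculated with P. brassicae spore suspension (2×10⁶ spores/ml), then cabbage seedlings were transplanted. 10 ml of each compound solution was applied to assess disease suppression. Disease severity was assessed 35 days after inoculation, with control value calculated relative to untreated plants.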

[2] = system: Plasmodiophora brassicae; assay: Antifungal activity against Plasmodiophora brassicae in cabbage seedlings transplanted after soil infestation with fungus followed by compound application to soil assessed as cabbage club root disease control efficacy at 167 ug/ml measured after 35 days post fungal inoculation; outline: as §1
[3] = system: Plasmodiophora brassicae; assay: Antifungal activity against Plasmodiophora brassicae in cabbage seedlings transplanted after soil infestation with fungus followed by compound application to soil assessed as cabbage club root disease control efficacy at 56 ug/ml measured after 35 days post fungal inoculation; outline: as §1
[4] = system: Plasmodiophora brassicae; assay: Antifungal activity against Plasmodiophora brassicae in cabbage seedlings transplanted after soil infestation with fungus followed by compound application to soil assessed as cabbage club root disease control efficacy at 19 ug/ml measured after 35 days post fungal inoculation; outline: as §1
[5] = system: Blumeria hordei; assay: Antifungal activity against Blumeria graminis f. sp. hordei infected compound pre-treated barley seedlings at first-leaf stage assessed as barley powdery mildew disease control values at 50 ug/ml measured after 7 days post fungal inoculation
Outline: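 Pot-grown barley seedlings at first-leaf stage were sprayed with compound dissolved in water+methanol (95+5) containing Tween 20 (250 mg/l), left 24 h, then inoculated with the powdery mildew fungus. Control value = 100 × (untreated − treated severity)/untreated severity.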

[6] = system: Puccinia recondita; assay: Antifungal activity against Puccinia recondita infected on compound pre-treated wheat seedlings at first-leaf stage assessed as wheat leaf rust disease control values at 50 ug/ml measured after 7 days post fungal inoculation
Outline: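 First-leaf wheat seedlings were sprayed with compound in water+methanol (95+5) with Tween 20 (250 mg/l) and left 24 h. They were sprayed with P. recondita spores (0.67 g/l, Tween 20 250 mg/l) and kept 1 day in a moist chamber at 20 °C, then moved to an incubation room. Infected leaf area was rated 7 days post-inoculation and converted to a control value relative to untreated plants.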

[7] = system: Phytophthora capsici; assay: Antifungal activity against Phytophthora capsici infected on compound pre-treated tomato seedlings at second-leaf stage assessed as tomato late blight disease control values at 50 ug/ml measured after 3 to 4 days post fungal inoculation
[8] = system: Botrytis cinerea; assay: Antifungal activity against Botryotinia fuckeliana infected compound pre-treated tomato seedlings at second-leaf stage assessed as tomato gray mould disease control values at 50 ug/ml measured after 3 to 4 days post fungal inoculation
Outline: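 Greenhouse-grown potted tomato seedlings at second-leaf stage were sprayed with compound in water+methanol (95+5) with Tween 20 (250 mg/l), left 24 h, then spray-inoculated with B. cinerea spore suspension. Plants were kept in the dark at 25 °C, 100% RH. Severity was scored after 3–4 days, and control value = 100 × (untreated − treated severity)/untreated severity.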

[9] = system: Corticium; assay: Antifungal activity against Corticium sasaki Matsu infected compound pre-treated rice seedlings at third-leaf stage assessed as rice sheath blight disease control values at 50 ug/ml measured after 4 days post fungal inoculation
Outline: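 Rice seedlings at third-leaf stage were sprayed with compound in water+methanol (95+5) plus Tween 20 (250 mg/l) and left 24 h. They were inoculated with 7-day-old wheat–rice bran cultures of C. sasaki and held 4 days dark at 25 °C, 100% RH, then 4 days in a growth chamber (25 °C, 100% RH, 12 h light). Control value was calculated from disease severity relative to untreated plants.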

[10] = system: Pyricularia grisea; assay: Antifungal activity against Magnaporthe grisea infected on compound pre-treated rice seedlings at second-leaf stage assessed as rice blast disease control values at 50 ug/ml measured after 5 days post fungal inoculation
Outline: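 Rice seedlings grown in greenhouse pots at 25±5 °C, sprayed with compound in water+methanol (95+5) containing Tween 20 (250 mg/l) as wetting agent, left 24 h, then inoculated with M. grisea. Disease severity read as percentage infected leaf area 5 days after inoculation. Control value (%) = 100 × (untreated severity − treated severity)/untreated severity.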

[11] = system: Botrytis cinerea; assay: Antifungal activity against Botryotinia fuckeliana assessed as mycelial growth inhibition after 2 to 6 days; conditions: read-out: ED50 (the source's name)
Outline: (§2)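 Serially diluted compound was mixed into 1/5-strength PDA plates at […]. A 5-mm agar plug of each fungus was placed at the plate centre, with three replicate plates per concentration per fungus. Plates were incubated at 25 °C for 2–6 days, radial growth was measured, and ED₅₀ for mycelial growth inhibition was derived by probit analysis.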

[12] = system: Rhizoctonia solani; assay: Antifungal activity against Rhizoctonia solani assessed as mycelial growth inhibition after 2 to 6 days; conditions: read-out: ED50 (the source's name); outline: as §2
[13] = system: Phytophthora capsici; assay: Antifungal activity against Phytophthora capsici assessed as mycelial growth inhibition after 2 to 6 days; conditions: read-out: ED50 (the source's name); outline: as §2
[14] = system: Globisporangium ultimum; assay: Antifungal activity against Pythium ultimum assessed as mycelial growth inhibition after 2 to 6 days; conditions: read-out: ED50 (the source's name); outline: as §2

Structure (SMILES)	Efficacy [1]	Efficacy [2]	Efficacy [3]	Efficacy [4]	Activity [5]	Activity [6]	Activity [7]	Activity [8]	Activity [9]	Activity [10]	EC50 [11]	EC50 [12]	EC50 [13]	EC50 [14]	Activity [1]
O=S(=O)(Nc1ccc(C(F)(F)F)cc1)c1ccccc1	0%	0%	0%	0%	0%	0%	0%	0%	0%	0%	14.8 µg/mL (≈ 49.1 µM)	24.1 µg/mL (≈ 80 µM)	14.6 µg/mL (≈ 48.5 µM)	11.7 µg/mL (≈ 38.8 µM)	
O=S(=O)(Nc1ccc(F)c(C(F)(F)F)c1)c1ccccc1											10.7 µg/mL (≈ 33.5 µM)	16.8 µg/mL (≈ 52.6 µM)	5.6 µg/mL (≈ 17.5 µM)	13.5 µg/mL (≈ 42.3 µM)	
O=[N+]([O-])c1cccc(S(=O)(=O)Nc2ccc(F)c(C(F)(F)F)c2)c1											3.5 µg/mL (≈ 9.61 µM)	6 µg/mL (≈ 16.5 µM)	60.8 µg/mL (≈ 167 µM)	10.1 µg/mL (≈ 27.7 µM)	
O=[N+]([O-])c1ccc(NS(=O)(=O)c2ccccc2)c(C(F)(F)F)c1											33.1 µg/mL (≈ 95.6 µM)	28.5 µg/mL (≈ 82.3 µM)	18.5 µg/mL (≈ 53.4 µM)	19.3 µg/mL (≈ 55.8 µM)	
O=[N+]([O-])c1cccc(S(=O)(=O)Nc2ccc([N+](=O)[O-])cc2C(F)(F)F)c1												26.2 µg/mL (≈ 67 µM)	233 µg/mL (≈ 595 µM)	155 µg/mL (≈ 397 µM)	
O=[N+]([O-])c1ccc(NS(=O)(=O)c2ccccc2)cc1											65.7 µg/mL (≈ 236 µM)	42.3 µg/mL (≈ 152 µM)	10.3 µg/mL (≈ 37 µM)	6.9 µg/mL (≈ 24.8 µM)	
O=[N+]([O-])c1ccc(NS(=O)(=O)c2ccccc2)c(Cl)c1	95%	82%	83%	17%	2%	9%	0%	0%	0%	3%	28 µg/mL (≈ 89.5 µM)	14.4 µg/mL (≈ 46 µM)	9 µg/mL (≈ 28.8 µM)	5.4 µg/mL (≈ 17.3 µM)	
O=S(=O)(Nc1ccccc1)c1ccccc1 [PHENYL(PHENYLSULFONYL)AMINE]											239 µg/mL (≈ 1030 µM)	68.9 µg/mL (≈ 295 µM)	66.6 µg/mL (≈ 285 µM)	75.4 µg/mL (≈ 323 µM)	
O=[N+]([O-])c1ccc(NS(=O)(=O)c2ccc(Cl)c(C(F)(F)F)c2)c(Cl)c1 [FLUSULFAMIDE]		42%	17%	0%											62%
O=[N+]([O-])c1cccc(S(=O)(=O)Nc2ccc([N+](=O)[O-])cc2Cl)c1											63.6 µg/mL (≈ 178 µM)	34.8 µg/mL (≈ 97.3 µM)	7 µg/mL (≈ 19.6 µM)	7.2 µg/mL (≈ 20.1 µM)	
